ChEMBL document CHEMBL2176990, “Synthesis and biological evaluation of 5-benzylidenepyrimidine-2,4,6(1H,3H,5H)-trione derivatives for the treatment of obesity-related nonalcoholic fatty liver disease” (J Med Chem, 2012)
Activity calls are given as the source filed them. The rule behind the calls is not given here.

How the values were obtained:
[1] = tested on: HepG2; assay: Reduction of glucose consumption in insulin-resistant human HepG2 cells at 10 uM after 24 hrs by glucose oxidase method; assay type: functional, cell-based
In short: (§1)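 HepG2 cells in DMEM (22.2 mM glucose) with 10% FBS, exposed to 0.1 μM insulin from plating for 2 days. At confluence, given fresh 22.2 mM glucose DMEM with test agents for 24 h. Medium glucose measured by glucose oxidase. Consumption = blank minus remaining glucose, normalized to MTT. Three independent experiments.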

[2] = tested on: HepG2; assay: Reduction of glucose consumption in insulin-resistant human HepG2 cells at 10 uM after 24 hrs by glucose oxidase method in presence of 0.1 uM of insulin; assay type: functional, cell-based; in short: as §1
[3] = tested on: HepG2; assay: Reduction of glucose consumption in insulin-resistant human HepG2 cells at 1 mM after 24 hrs by glucose oxidase method in presence of 0.1 uM of insulin; assay type: functional, cell-based; in short: as §1
[4] = tested on: Rattus norvegicus; assay: Antiobesity activity in Wistar rat high fat diet-induced NAFLD model assessed as increase of adiponectin level at 150 mg/kg, po qd for 4 weeks; assay type: functional
In short: (§2)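 Male Wistar rats (160−180 g) fed high-fat diet (50.55% calories from fat), n = 10 per group. Dosed orally at 150 mg/kg/day for 4 weeks. Body, liver and fat weights and food intake recorded. Serum lipids, AST, ALT and glucose measured on a biochemistry analyzer. Fasting insulin measured by kit; adiponectin and leptin by ELISA. Mean ± SD; percent change vs HFD group.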

[5] = tested on: HepG2; assay: Reduction of glucose consumption in insulin-resistant human HepG2 cells at 1 mM after 24 hrs by glucose oxidase method in presence of 22.2 mM of glucose; assay type: functional, cell-based; in short: as §1
[6] = tested on: Mus musculus; assay: Antiobesity activity in C57BL/6J mouse high fat diet-induced NAFLD model assessed as reduction of postprandial glucose level at 150 mg/kg, po qd for 6 weeks by intravenous glucose tolerance test; assay type: functional, organism-based; set-up: dose 150 mg/kg
In short: (§3)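 DIO C57BL/6J mice (HFD 60.0% fat) dosed orally for 6 weeks, n = 5, fasted overnight. Glucose load given either orally at 3.0 g/kg (OGTT) or intravenously at 0.5 g/kg (IGTT). Tail-vein blood sampled at 0, 15, 30, 60, 90, 120 and 180 min.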

[7] = tested on: Rattus norvegicus; assay: Antiobesity activity in Wistar rat high fat diet-induced NAFLD model assessed as reduction of leptin level at 150 mg/kg, po qd for 4 weeks; assay type: functional; in short: as §2
[8] = tested on: Rattus norvegicus; assay: Antiobesity activity in Wistar rat high fat diet-induced NAFLD model assessed as reduction of body weight at 150 mg/kg, po qd for 4 weeks; assay type: functional; set-up: scale not given: the % may be the effect or the level left; in short: as §2
[9] = tested on: Mus musculus; assay: Antiobesity activity in C57BL/6J mouse high fat diet-induced NAFLD model assessed as reduction of postprandial glucose level at 150 mg/kg, po qd for 6 weeks by oral glucose tolerance test; assay type: functional, organism-based; set-up: dose 150 mg/kg; in short: as §3
[10] = tested on: Rattus norvegicus; assay: Antiobesity activity in Wistar rat high fat diet-induced NAFLD model assessed as reduction of fat mass at 150 mg/kg, po qd for 4 weeks; assay type: functional; set-up: scale not given: the % may be the effect or the level left; in short: as §2
[11] = tested on: Rattus norvegicus; assay: Antiobesity activity in Wistar rat high fat diet-induced NAFLD model assessed as reduction of liver total cholesterol level at 150 mg/kg, po qd for 4 weeks; assay type: functional; set-up: scale not given: the % may be the effect or the level left
In short: (§4)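 Male Wistar rats on high-fat diet (50.55% fat), dosed orally at 150 mg/kg/day for 4 weeks, n = 10. Liver homogenized in 50 mM Tris-HCl pH 7.4 with 150 mM NaCl, 1 mM PMSF and 1 mM EDTA, then triglycerides and total cholesterol assayed. Liver sections stained with H&E to assess lipid droplets.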

[12] = tested on: Mus musculus; assay: Antiobesity activity in C57BL/6J mouse high fat diet-induced NAFLD model assessed as reduction of fasting blood glucose level at 150 mg/kg, po qd for 7 weeks; assay type: functional; set-up: scale not given: the % may be the effect or the level left
In short: (§5)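 Male C57BL/6J mice, 3 weeks old, fed high-fat diet (60.0% calories from fat) ad libitum for 8 weeks, then randomized into groups of 10. Body weight and food intake recorded daily. Serum markers measured after sacrifice; fasting glucose included. Percent change = (V_HFD − V_treatment)/V_HFD × 100.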

[13] = tested on: 3T3-L1; assay: Down-regulation of […] expression in mouse 3T3L1 cells at 1 mM after 24 hrs by ELISA; assay type: functional
In short: (§6)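 3T3-L1 preadipocytes grown to 2 days post-confluence. Differentiated with 0.5 mM IBMX, 0.25 μM dexamethasone and 1 μg/mL insulin for 2 days, then insulin alone for 2 days, then 10% FBS DMEM. On day 12, treated 24 h; secreted adiponectin and leptin measured by ELISA. Three independent experiments.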

[14] = tested on: Rattus norvegicus; assay: Antiobesity activity in Wistar rat high fat diet-induced NAFLD model assessed as reduction of fasting blood glucose level at 150 mg/kg, po qd for 4 weeks; assay type: functional; set-up: scale not given: the % may be the effect or the level left; in short: as §2
[15] = tested on: Rattus norvegicus; assay: Antiobesity activity in Wistar rat high fat diet-induced NAFLD model assessed as reduction of serum ALT level at 150 mg/kg, po qd for 4 weeks; assay type: functional; in short: as §2
[16] = tested on: Rattus norvegicus; assay: Antiobesity activity in Wistar rat high fat diet-induced NAFLD model assessed as reduction of liver triglycerides level at 150 mg/kg, po qd for 4 weeks; assay type: functional; set-up: scale not given: the % may be the effect or the level left; in short: as §4
[17] = tested on: Rattus norvegicus; assay: Antiobesity activity in Wistar rat high fat diet-induced NAFLD model assessed as reduction of serum insulin level at 150 mg/kg, po qd for 4 weeks; assay type: functional; set-up: scale not given: the % may be the effect or the level left; in short: as §2
[18] = tested on: Rattus norvegicus; assay: Antiobesity activity in Wistar rat high fat diet-induced NAFLD model assessed as reduction of serum triglycerides level at 150 mg/kg, po qd for 4 weeks; assay type: functional; in short: as §2
[19] = tested on: Rattus norvegicus; assay: Antiobesity activity in Wistar rat high fat diet-induced NAFLD model assessed as reduction of serum AST level at 150 mg/kg, po qd for 4 weeks; assay type: functional; in short: as §2
[20] = tested on: Mus musculus; assay: Antiobesity activity in C57BL/6J mouse high fat diet-induced NAFLD model assessed as reduction of serum ALT level at 150 mg/kg, po qd for 7 weeks; assay type: functional; set-up: scale not given: the % may be the effect or the level left; in short: as §5
[21] = tested on: Mus musculus; assay: Antiobesity activity in C57BL/6J mouse high fat diet-induced NAFLD model assessed as reduction of fat mass in epididymal and abdominal at 150 mg/kg, po qd for 7 weeks; assay type: functional, organism-based; set-up: dose 150 mg/kg; in short: as §5
[22] = tested on: Mus musculus; assay: Antiobesity activity in C57BL/6J mouse high fat diet-induced NAFLD model assessed as reduction of body weight at 150 mg/kg, po qd for 7 weeks; assay type: functional; set-up: scale not given: the % may be the effect or the level left; in short: as §5
[23] = tested on: Mus musculus; assay: Antiobesity activity in C57BL/6J mouse high fat diet-induced NAFLD model assessed as reduction of serum free fatty acid level at 150 mg/kg, po qd for 7 weeks; assay type: functional; set-up: scale not given: the % may be the effect or the level left; in short: as §5
[24] = tested on: Rattus norvegicus; assay: Antiobesity activity in Wistar rat high fat diet-induced NAFLD model assessed as reduction of serum total cholesterol level at 150 mg/kg, po qd for 4 weeks; assay type: functional; in short: as §2
[25] = tested on: Rattus norvegicus; assay: Antiobesity activity in Wistar rat high fat diet-induced NAFLD model assessed as reduction of serum HDL-cholesterol level at 150 mg/kg, po qd for 4 weeks; assay type: functional; in short: as §2
[26] = tested on: Rattus norvegicus; assay: Antiobesity activity in Wistar rat high fat diet-induced NAFLD model assessed as reduction of liver weight at 150 mg/kg, po qd for 4 weeks; assay type: functional; set-up: scale not given: the % may be the effect or the level left; in short: as §2
[27] = tested on: Mus musculus; assay: Antiobesity activity in C57BL/6J mouse high fat diet-induced NAFLD model assessed as reduction of serum HDL-cholesterol level at 150 mg/kg, po qd for 7 weeks; assay type: functional; set-up: scale not given: the % may be the effect or the level left; in short: as §5
[28] = tested on: 3T3-L1; assay: Up-regulation of adiponectin expression in mouse 3T3L1 cells at 1 mM after 24 hrs by ELISA; assay type: functional; in short: as §6
[29] = tested on: Mus musculus; assay: Antiobesity activity in C57BL/6J mouse high fat diet-induced NAFLD model assessed as reduction of serum triglycerides level at 150 mg/kg, po qd for 7 weeks; assay type: functional; set-up: scale not given: the % may be the effect or the level left; in short: as §5
[30] = tested on: Mus musculus; assay: Antiobesity activity in C57BL/6J mouse high fat diet-induced NAFLD model assessed as reduction of serum LDL-cholesterol level at 150 mg/kg, po qd for 7 weeks; assay type: functional; set-up: scale not given: the % may be the effect or the level left; in short: as §5
[31] = tested on: Rattus norvegicus; assay: Antiobesity activity in Wistar rat high fat diet-induced NAFLD model assessed as reduction of serum LDL-cholesterol level at 150 mg/kg, po qd for 4 weeks; assay type: functional; in short: as §2
[32] = tested on: HepG2; assay: Reduction of glucose consumption in insulin-resistant human HepG2 cells at 10 uM after 24 hrs by glucose oxidase method in presence of 22.2 mM of glucose; assay type: functional, cell-based; in short: as §1
[33] = tested on: 3T3-L1; assay: Up-regulation of adiponectin expression in mouse 3T3L1 cells at 10 uM after 24 hrs by ELISA; assay type: functional; in short: as §6
[34] = tested on: 3T3-L1; assay: Down-regulation of […] expression in mouse 3T3L1 cells at 10 uM after 24 hrs by ELISA; assay type: functional; in short: as §6
[35] = tested on: Rattus norvegicus; assay: Toxicity in Wistar rat high fat diet-induced NAFLD model assessed as effect on food intake at 150 mg/kg, po qd for 4 weeks; assay type: organism-based; set-up: dose 150 mg/kg, route oral; conditions: in vivo, 672 h; in short: as §2

O=C1NC(=O)C(=Cc2ccc(OC3CCN(C(=O)c4ccc(OC(F)F)cc4)CC3)cc2)C(=O)N1
Activity [1]: inactive | Activity [2]: inactive

CN(C)C(=N)NC(=N)N [METFORMIN]
Activity [3]: Active | Activity [4]: 198.3 µg/mL | Activity [5]: Active | Activity [6]: Active | Activity [7]: 13.6 ng/mL | Activity [8]: 5.2% | Activity [9]: Active | Activity [10]: 18.1% | Activity [11]: 50% | Activity [12]: 10.3% | Activity [13]: 360.8 pg/mL | Activity [14]: 19.7% | Activity [15]: 39 U/L | Activity [16]: 48.8% | Activity [17]: 12.8% | Activity [18]: 1.6 mmol/L | Activity [19]: 89 U/L | Activity [20]: 66% | Activity [21]: Active | Activity [22]: 9.62% | Activity [23]: 3.7% | Activity [24]: 1.99 mmol/L | Activity [25]: 0.28 mmol/L | Activity [26]: 2.2% | Activity [27]: 46.7% | Activity [28]: 125.8 pg/mL | Activity [29]: 29.3% | Activity [30]: 44.4% | Activity [31]: 0.15 mmol/L

O=C1NC(=O)C(=Cc2ccc(C(=O)NC3CCN(c4cc([N+](=O)[O-])ccn4)CC3)cc2)C(=O)N1
Activity [1]: inactive | Activity [2]: inactive

O=C1NC(=O)C(=Cc2ccc(C(=O)N3CCC(Nc4ccc([N+](=O)[O-])cn4)CC3)cc2)C(=O)N1
Activity [1]: inactive | Activity [2]: inactive

O=C1NC(=O)C(=Cc2ccc(OC3CCN(C(=O)c4ccc(OC(F)F)cc4)CC3)c(F)c2)C(=O)N1
Activity [32]: Active | Activity [2]: Active

CN(CCOc1ccc(CC2SC(=O)NC2=O)cc1)c1ccccn1 (stereo unspecified) [ROSIGLITAZONE]
Activity [33]: 236 pg/mL | Activity [34]: 118.8 pg/mL | Activity [32]: Active | Activity [2]: Active

N#Cc1cccnc1N1CCC(Oc2ccc(C=C3C(=O)NC(=O)NC3=O)cc2)CC1
Activity [1]: inactive | Activity [2]: inactive

CN(C)C(=N)N=C(N)N [METFORMIN]
Activity [35]: Non-toxic

O=C1NC(=O)C(=Cc2ccc(OC3CCN(C(=O)c4cccc5c4OC(F)(F)O5)CC3)c(F)c2)C(=O)N1
Activity [1]: inactive | Activity [2]: inactive

CS(=O)(=O)N(Cc1ccc(C=C2C(=O)NC(=O)NC2=O)cc1)C1CCN(c2ccc([N+](=O)[O-])cn2)CC1
Activity [1]: inactive | Activity [2]: inactive

O=C1NC(=O)C(=Cc2ccc(OC3CCN(C(=O)c4cccc(C(F)(F)F)c4)CC3)cc2)C(=O)N1
Activity [33]: Active | Activity [34]: inactive | Activity [32]: Active | Activity [2]: Active

COC(=O)c1sccc1S(=O)(=O)N1CCC(Oc2ccc(C=C3C(=O)NC(=O)NC3=O)cc2F)CC1
Activity [1]: inactive | Activity [2]: inactive

O=C1NC(=O)C(=Cc2ccc(CNC3CCN(c4ccc([N+](=O)[O-])cn4)CC3)cc2)C(=O)N1
Activity [1]: inactive | Activity [2]: inactive
